Published values of several laboratories.
Target: Myotonin-protein kinase (DMPK, Homo sapiens, UniProt Q09013)
Residues used in one study (Q09013 1-629): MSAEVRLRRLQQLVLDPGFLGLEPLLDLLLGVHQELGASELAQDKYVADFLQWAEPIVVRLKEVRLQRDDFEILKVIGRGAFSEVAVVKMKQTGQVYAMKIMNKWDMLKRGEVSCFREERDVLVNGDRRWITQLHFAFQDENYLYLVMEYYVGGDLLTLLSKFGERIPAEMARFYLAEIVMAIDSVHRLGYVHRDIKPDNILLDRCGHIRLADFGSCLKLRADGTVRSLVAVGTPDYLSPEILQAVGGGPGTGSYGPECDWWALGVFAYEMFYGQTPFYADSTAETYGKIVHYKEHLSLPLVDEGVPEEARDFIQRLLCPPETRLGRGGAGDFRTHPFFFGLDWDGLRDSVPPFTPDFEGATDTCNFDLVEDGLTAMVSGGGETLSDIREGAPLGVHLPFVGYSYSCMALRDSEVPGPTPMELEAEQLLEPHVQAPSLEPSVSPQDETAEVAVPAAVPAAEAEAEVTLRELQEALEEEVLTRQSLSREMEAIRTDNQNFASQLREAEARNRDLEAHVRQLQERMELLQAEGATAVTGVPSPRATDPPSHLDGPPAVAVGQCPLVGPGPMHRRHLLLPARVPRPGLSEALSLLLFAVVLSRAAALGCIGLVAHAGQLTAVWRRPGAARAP

Compound	read-out	technique	concentration	remaining binding
FC(F)(F)Oc1cccc(-c2cnc3ccc(-c4ccncc4)nn23)c1	cell-free assay	competition with immobilised ligand	5 µM	99%
Cn1nc(C(=O)NCc2ccc(C(=O)O)cc2)cc1-c1ccc2[nH]ccc2c1	cell-free assay	competition with immobilised ligand	0.1 µM	76%
CNC(=O)[C@@H]1CC[C@@H](n2c(-c3ccc4cnccc4c3)nc3ccc(C(=O)NCc4cccc(C(N)=O)c4)cc32)C1	binding	competition with immobilised ligand	1 µM	86%
C[C@H]1CCN(c2nccc(-c3cnn4ncccc34)n2)C1	binding	–	1 µM	100%
O=c1nc(-c2ccccn2)sc2ccccc12	binding	competition with immobilised ligand	1 µM	100%
Cc1cnc(Nc2ccc(C(=O)N3CCC(N4CCCC4)CC3)cc2)nc1-c1cc2ccccc2s1	binding	competition with immobilised ligand	1 µM	100%
CNCc1ccccc1-c1csc([C@H](C)Nc2nc(C)nc3cc(OC)c(OC)cc23)c1	cell-free assay	competition with immobilised ligand	1 µM	85%
O=C(NCCCN1CCOCC1)c1ccc(Nc2ncc(Cl)c(-c3ccc(Cl)s3)n2)cc1	binding	competition with immobilised ligand	1 µM	100%
CCC(=O)N[C@H]1CC[C@@H](C(=O)N(C)c2ccc(-c3nc4ccccc4o3)cc2)C1	cell-free assay	competition with immobilised ligand	1 µM	100%
O=C(Nc1c[nH]nc1C(=O)NC1CCNCC1)c1cc(F)cc(F)c1	binding	competition with immobilised ligand	1 µM	100%
COc1ncc2cc3ccccc3nc2c1C#N	cell-free assay	competition with immobilised ligand	5 µM	100%
CN(C)c1nccc(-c2cnn3ncccc23)n1	binding	–	1 µM	100%
Nc1ncc2c(n1)-c1c([nH]c3ccc(C#CC4CC4)cc13)CCCC2	binding	competition with immobilised ligand	1 µM	82%
C[C@H](c1cccc(C#N)c1)n1cc(Cl)cc(C(N)=O)c1=N	cell-free assay	competition with immobilised ligand	1 µM	100%
COc1ccnn2ncc(-c3ccnc(N(C)C)n3)c12	binding	–	1 µM	100%
COc1cnc(Nc2cccc(S(N)(=O)=O)c2)nc1N1CCN(c2ccccc2)CC1	binding	competition with immobilised ligand	1 µM	100%
CN(C)c1nccc(-c2cnc3ncccn23)n1	binding	–	1 µM	82%
O=C1CCc2cc(Nc3cc(OC4CCOCC4)c([N+](=O)[O-])cc3Cl)ccc2N1	cell-free assay	competition with immobilised ligand	1 µM	96%
CN(c1nccc(-c2cnn3ncccc23)n1)C1CC1	binding	–	1 µM	100%
O=C(c1ccc(Nc2nccc(-c3cc4ccccc4s3)n2)cc1)N1CCC(N2CCCC2)CC1	binding	competition with immobilised ligand	1 µM	100%
CO[C@@H](C)c1c(Nc2ccc([C@@H](N(C)C(=O)C3CCS(=O)(=O)CC3)C(F)(F)F)cc2)cnc2cc(Cl)nn12	cell-free assay	competition with immobilised ligand	1 µM	91%
N[C@H]1CCN(c2nccc(-c3cnn4ncccc34)n2)C1	binding	–	1 µM	57%
